For data set [1], the system named is Severe acute respiratory syndrome-related coronavirus. Nature of the data set: Inhibition of N7-MTase activity of N-terminal His6-tagged SARS-CoV nsp14 expressed in Escherichia coli using GpppAC4 and [3H]SAM as substrate at 50 uM preincubated with enzyme followed by substrate addition and measured after 30 mins by filter binding assay. A digest of the protocol:
(§1)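 Filter binding assay in 40 mM Tris-HCl pH 8.0, 1 mM DTT, 1 mM MgCl2, 2 µM SAM, 0.1 µM 3H-SAM and 0.7 µM GpppAC4 RNA. Enzyme is nsp14 (50 nM), hRNMT (50 nM) or vaccinia D1–D12 (41 U). Compound is at 50 µM with 5% final DMSO. Reactions run 30 min at 30 °C, are stopped by ice-cold water dilution, and 3H on DEAE filters is counted. Percent inhibition is relative to a 5% DMSO control, mean of three experiments.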

In data set [2] the test system is Orthopoxvirus vaccinia. Nature of the data set: Inhibition of N7-MTase activity of Vaccinia virus mRNA capping enzyme D1/D12 complex using GpppAC4 and [3H]SAM as substrate at 50 uM preincubated with enzyme followed by substrate addition and measured after 30 mins by filter binding assay. In short, it runs like this: as §1
For data set [3], the target named is RNA-N7 MTase (mRNA cap guanine-N(7) methyltransferase) (Homo sapiens, UniProt O43148). Put plainly: Inhibition of N-terminal His6-tagged human RNA-N7 MTase expressed in Escherichia coli using GpppAC4 and [3H]SAM as substrate at 50 uM preincubated with enzyme followed by substrate addition and measured after 30 mins by filter binding assay. The following applies: probe GpppAC4 and [3H]SAM. In short, it runs like this:
as §1

Data set [4] has as its system Severe acute respiratory syndrome-related coronavirus. Put plainly: Inhibition of 2'-O-MTase activity of SARS-CoV nsp10/16 complex at 200 uM.
The test system of another data set is Zika virus. Nature of the data set: Inhibition of 2'-O-methyltransferase in Zika virus at 200 uM.
Another data set concerns West Nile virus. Nature of the data set: Inhibition of 2'-O-methyltransferase in West-Nile virus at 200 uM.
Another data set concerns Dengue virus. Nature of the data set: Inhibition of 2'-O-methyltransferase in Dengue virus at 200 uM.
Data set [5] deals with Orthopoxvirus vaccinia. Put plainly: Inhibition of 2'-O-methyltransferase activity of Vaccinia virus VP39 at 200 uM.
Data set [6] is described as follows: Inhibition of N7-MTase activity of N-terminal His6-tagged SARS-CoV nsp14 expressed in Escherichia coli using GpppAC4 and [3H]SAM as substrate preincubated with enzyme followed by substrate addition and measured after 30 mins by filter binding assay. On the set-up: species or system Severe acute respiratory syndrome-related coronavirus. In short, it runs like this:
(§2)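 Dose-response filter binding assay with nsp14 or hRNMT (each 50 nM) pre-incubated with increasing compound concentrations (5% final DMSO). Then 0.7 µM GpppAC4, 2 µM SAM and 0.1 µM 3H-SAM are added in Tris pH 8.0/DTT/MgCl2, 30 min at 30 °C. IC50 is taken from a Hill slope fit, mean of three independent experiments.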

Data set [7] has as its target mRNA cap guanine-N(7) methyltransferase (Homo sapiens, UniProt O43148). Nature of the data set: Inhibition of N-terminal His6-tagged human RNA-N7 MTase expressed in Escherichia coli using GpppAC4 and [3H]SAM as substrate preincubated with enzyme followed by substrate addition and measured after 30 mins by filter binding assay. A digest of the protocol: as §2
Data set [8] deals with Severe acute respiratory syndrome-related coronavirus. Nature of the data set: Binding affinity to SARS-CoV nsp14 assessed as increase in melting temperature at 1 mM at pH 7.5 by differential scanning fluorimetry. In short, it runs like this: (§3)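 Purified SARS-CoV nsp14 (5 µM) in 20 mM HEPES pH 7.5, 150 mM NaCl and 1X SYPRO orange, with 1 mM compound (DMSO stock; SAM and sinefungin from water). Protein is mixed with compound before dye is added. Fluorescence is read from 20 to 95 °C at 0.2 °C/min. Tm comes from curve fitting, and ΔTm is taken against a 5% DMSO control.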
(In general: DSF heats the sample and reads unfolding from a dye or from intrinsic fluorescence.)

The test system is the same in data set [9]. Nature of the data set: Binding affinity to SARS-CoV nsp14 assessed as melting temperature at 1 mM at pH 7.5 by differential scanning fluorimetry. A digest of the protocol: as §3

Active and inactive are the calls of the source. The rule behind the calls is not given here.

Chain of RNA-N7 MTase (mRNA cap guanine-N(7) methyltransferase) (O43148 whole entry): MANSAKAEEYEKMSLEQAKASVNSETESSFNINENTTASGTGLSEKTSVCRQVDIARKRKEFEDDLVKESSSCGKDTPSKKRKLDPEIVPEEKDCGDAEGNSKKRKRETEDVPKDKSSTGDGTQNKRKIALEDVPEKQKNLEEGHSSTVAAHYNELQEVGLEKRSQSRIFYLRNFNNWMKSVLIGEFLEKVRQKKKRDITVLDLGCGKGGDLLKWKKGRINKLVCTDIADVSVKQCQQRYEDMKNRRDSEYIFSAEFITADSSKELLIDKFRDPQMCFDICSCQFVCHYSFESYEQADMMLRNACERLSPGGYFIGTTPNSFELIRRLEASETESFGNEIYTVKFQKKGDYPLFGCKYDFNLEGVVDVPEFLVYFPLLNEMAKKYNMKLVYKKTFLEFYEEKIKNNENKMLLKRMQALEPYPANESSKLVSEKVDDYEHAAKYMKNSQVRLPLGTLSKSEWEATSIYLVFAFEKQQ
Chain of mRNA cap guanine-N(7) methyltransferase (O43148 whole entry): as above

One may read the inhibition as the drop in the measured response relative to a control, in per cent. As for `COC(=O)CCCN(CCO[C@@H]1[C@H](O)[C@@H](CO)O[C@H]1n1cnc2c(N)ncnc21)C[C@H]1O[C@@H](n2cnc3c(N)ncnc32)[C@H](O)[C@@H]1O`, the inhibition result (in data set [1]; in data set [4]; in the data set on Zika virus; with West Nile virus; in the data set with Dengue virus; in the data set on Orthopoxvirus vaccinia [5]) was “inactive” in each case. For the same compound, in the data set with Orthopoxvirus vaccinia [2], the inhibition stood at 69.2%. In addition, the inhibition at 0.5 h, 50 µM in data set [3] amounted to 32.8%.

By IC50 is commonly meant the midpoint of a concentration-inhibition curve. For `Nc1ncnc2c1ncn2[C@@H]1O[C@H](CN(CCO[C@@H]2[C@H](O)[C@@H](CO)O[C@H]2n2cnc3c(N)ncnc32)CC[C@H](N)C(=O)O)[C@@H](O)[C@H]1O`, the inhibition stood at 72% in data set [1] and 85.8% in the data set on Orthopoxvirus vaccinia [2]. In data set [3], this compound displayed an inhibition at 0.5 h, 50 µM of 77.4%. The IC50 in [6] worked out at 40.6 µM; in data set [7], 10.9 µM. In addition, the inhibition entry (in data set [4]; in the data set on Zika virus; in the data set on West Nile virus; in the data set on Dengue virus; in the data set with Orthopoxvirus vaccinia [5]) was “inactive” throughout.

As to `COC(=O)[C@@H](N)CCN(CCO[C@@H]1[C@H](O)[C@@H](CO)O[C@H]1n1cnc2c(N)ncnc21)C[C@H]1O[C@@H](n2cnc3c(N)ncnc32)[C@H](O)[C@@H]1O`, the inhibition in data set [1] was 30.6%; in the data set with Orthopoxvirus vaccinia [2], 32.1%. Besides, in data set [3], the inhibition at 0.5 h, 50 µM amounted to 33.2%. Further, the inhibition entry (in data set [4]; in the data set on Zika virus; in the data set with West Nile virus; in the data set on Dengue virus; with Orthopoxvirus vaccinia [5]) was “inactive” in each case.

With `NC(=O)[C@@H](N)CCN(CCO[C@@H]1[C@H](O)[C@@H](CO)O[C@H]1n1cnc2c(N)ncnc21)C[C@H]1O[C@@H](n2cnc3c(N)ncnc32)[C@H](O)[C@@H]1O`, the values for the inhibition (in [1]; with Orthopoxvirus vaccinia [2]) were 13.1% and 53.2%, respectively. In data set [3], this compound yielded an inhibition at 0.5 h, 50 µM of 12.2%. The inhibition entry (in data set [4]; in the data set on Zika virus; in the data set on West Nile virus; in the data set with Dengue virus; in the data set on Orthopoxvirus vaccinia [5]) was “inactive” each time.

With `CCCCN(CCO[C@@H]1[C@H](O)[C@@H](CO)O[C@H]1n1cnc2c(N)ncnc21)C[C@H]1O[C@@H](n2cnc3c(N)ncnc32)[C@H](O)[C@@H]1O`, the inhibition entry (in data set [1]; in the data set on Orthopoxvirus vaccinia [2]; in data set [4]; in the data set on Zika virus; with West Nile virus; with Dengue virus) was “inactive” each time. In the data set on Orthopoxvirus vaccinia [5], the inhibition result is “inactive”. This compound returned an inhibition at 0.5 h, 50 µM in [3] of 27.5%.

In the case of `Nc1ncnc2c1ncn2[C@@H]1O[C@H](CNCCO[C@@H]2[C@H](O)[C@@H](CO)O[C@H]2n2cnc3c(N)ncnc32)[C@@H](O)[C@H]1O`, the inhibition in data set [1] was 31%; with Orthopoxvirus vaccinia [2], 20.3%. This compound also yielded an inhibition at 0.5 h, 50 µM in data set [3] of 35.2%. In addition, the inhibition entry (in [4]; in the data set with Zika virus; in the data set with West Nile virus; in the data set with Dengue virus; in the data set on Orthopoxvirus vaccinia [5]) was “inactive” in each case.

In data set [1], `Nc1ncnc2c1ncn2[C@@H]1O[C@H](CN(CCCC(=O)O)CCO[C@@H]2[C@H](O)[C@@H](CO)O[C@H]2n2cnc3c(N)ncnc32)[C@@H](O)[C@H]1O` came in with an inhibition of 43%. The inhibition result (with Orthopoxvirus vaccinia [2]; in data set [4]; in the data set on Zika virus; in the data set on West Nile virus; in the data set on Dengue virus; in the data set on Orthopoxvirus vaccinia [5]) was “inactive” each time.

What is called ΔTm is the shift of the melting midpoint relative to a reference. As to `Nc1ncnc2c1ncn2[C@@H]1O[C@H](CSCC[C@H](N)C(=O)O)[C@@H](O)[C@H]1O`, the ΔTm in data set [8] was determined as 6.5 °C.

On to `Nc1ncnc2c1ncn2[C@@H]1OC(CN(CCCc2ccccc2)CCO[C@@H]2[C@H](O)C(CO)O[C@H]2n2cnc3c(N)ncnc32)[C@@H](O)[C@H]1O` (single isomer, unassigned), for which the inhibition in data set [1] is 38.4%; in the data set with Orthopoxvirus vaccinia [2] it was 11.6%. Moreover, the inhibition at 0.5 h, 50 µM in [3] turned out to be 23.1%. The IC50 in data set [6] is 55.5 µM; in [7], greater than 500 µM. Besides, the ΔTm in [8] stood at 4.6 °C. Further, the Tm in data set [9] is greater than 40 °C. For the same compound, the inhibition result (in data set [4]; in the data set with Zika virus; in the data set on West Nile virus; in the data set on Dengue virus; with Orthopoxvirus vaccinia [5]) was “inactive” each time.

For the compound `Nc1ncnc2c1ncn2[C@@H]1OC(CN(CCO[C@@H]2[C@H](O)C(CO)O[C@H]2n2cnc3c(N)ncnc32)S(=O)(=O)c2ccc(Cl)cc2)[C@@H](O)[C@H]1O` (single isomer, unassigned), the inhibition was found to be 96.2% in [1] and 19.7% in the data set on Orthopoxvirus vaccinia [2]. Also, the inhibition at 0.5 h, 50 µM in data set [3] was determined as 20.2%. Besides, the IC50 in [6] is 1.5 µM. The thermal shift (ΔTm) in data set [8] turned out to be 4.6 °C. Moreover, in data set [9], the Tm was greater than 40 °C. In addition, the inhibition entry (in data set [4]; in the data set with Zika virus; with West Nile virus; in the data set with Dengue virus; in the data set on Orthopoxvirus vaccinia [5]) was “inactive” in each case.

For `Nc1ncnc2c1ncn2[C@@H]1OC(CN(CCO[C@@H]2[C@H](O)C(CO)O[C@H]2n2cnc3c(N)ncnc32)Cc2ccc(Cl)cc2)[C@@H](O)[C@H]1O` (single isomer, unassigned), the values for the inhibition (in data set [1]; in the data set on Orthopoxvirus vaccinia [2]) were 75.9% and 4.5%, respectively. This compound returned an inhibition at 0.5 h, 50 µM in data set [3] of 14.7%. The compound further showed an IC50 in data set [6] of 9.9 µM. Besides, in data set [8], the ΔTm turned out to be 4.6 °C. Besides, the Tm in [9] is greater than 40 °C. Further, the inhibition result (in [4]; with Zika virus; with West Nile virus; with Dengue virus; in the data set on Orthopoxvirus vaccinia [5]) was “inactive” in each case.

As to `Nc1ncnc2c1ncn2[C@@H]1OC(CN(CCO[C@@H]2[C@H](O)C(CO)O[C@H]2n2cnc3c(N)ncnc32)Cc2ccc(Cl)c([N+](=O)[O-])c2)[C@@H](O)[C@H]1O` (single isomer, unassigned), the values for the inhibition (in data set [1]; with Orthopoxvirus vaccinia [2]) were 94% and 4.3%, respectively. The compound further returned an IC50 in [6] of 2.4 µM. Besides, the ΔTm in [8] came out at 4.6 °C. Besides, the Tm in data set [9] is greater than 40 °C. Besides, the inhibition result (in data set [4]; in the data set with Zika virus; with West Nile virus; in the data set on Dengue virus; in the data set with Orthopoxvirus vaccinia [5]) was “inactive” each time.

With `Nc1ncnc2c1ncn2[C@@H]1OC(CN(CCO[C@@H]2[C@H](O)C(CO)O[C@H]2n2cnc3c(N)ncnc32)S(=O)(=O)c2ccc([N+](=O)[O-])cc2)[C@@H](O)[C@H]1O` (single isomer, unassigned), the inhibition in data set [1] came out at 88.6%; in the data set with Orthopoxvirus vaccinia [2], 49.8%. In addition, in data set [3], the inhibition at 0.5 h, 50 µM was found to be 66%. Further, the IC50 was 2.6 µM in data set [6] and greater than 500 µM in data set [7]. Further, in [8], the ΔTm is 4.6 °C. Further, in [9], the Tm is greater than 40 °C. For the same compound, the inhibition entry (in data set [4]; in the data set on Zika virus; in the data set on West Nile virus; in the data set with Dengue virus; in the data set with Orthopoxvirus vaccinia [5]) was “inactive” throughout.

Regarding `Nc1ncnc2c1ncn2[C@@H]1O[C@H](C[C@@H](N)CC[C@H](N)C(=O)O)[C@@H](O)[C@H]1O` [SINEFUNGIN], the figures for the inhibition (in [1]; in the data set on Orthopoxvirus vaccinia [2]) were 98.3% and 99.8%, respectively. Also, in data set [3], the inhibition at 0.5 h, 50 µM is 99.8%. In addition, the IC50 in data set [6] is 0.36 µM; in data set [7], less than 0.05 µM. In addition, the ΔTm in data set [8] was 4.4 °C.

Source of the values: ChEMBL document CHEMBL4765355, “Synthesis of adenine dinucleosides SAM analogs as specific inhibitors of SARS-CoV nsp14 RNA cap guanine-N7-methyltransferase” (Eur J Med Chem, 2020).
